B2AR ag: activates human beta-2 adrenergic receptor causing internalization; P07550; Am2.2-beta2AR cells, FAP receptor internalization, flow cytometry; response, % (no concentration beside the values); 340,000 compounds, 0.43% hits; AID 504454;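 active means response above a set limit, near 3 SD of response in nonfluorescent compounds, cut at about 42% in these data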
UHRF1 MBD2 ctr: human UHRF1 methylated DNA binding inhibitors; 370,000 compounds, 0.75% hits; inhibition, % at 4.4 µM; AID 687016; Q96T88; UHRF1 binding to methylated oligo, TR-FRET; in the data active means inhibition above about 21%;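 further: UHRF1 SRA domain binding a hemimethylated CpG hairpin DNA probe; 0% = median of test compound wells and 100% = reference inhibitor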
ABHD5-PLIN5 inh: blocks binding of human ABHD5 to perilipin-5 | inhibition, % at 4 µM | 360,000 compounds, 0.78% hits | Q00G26+Q8WTS1 | Split G. princeps luciferase complementation, luminescence, 4 h;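 active means inhibition above the mean inhibition across every tested compound plus 3 SD, cut at about 22% in these data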;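 further: 0% = DMSO only wells and the 100% control is not disclosed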
Rin1 Abl inh: human Rin1-Abl interaction inhibition; P00519+Q13671; TR-FRET Rin1/Abl binding, biochemical; inhibition, % at 7.35 µM; 360,000 compounds, 0.4% hits; AID 588664; in the data active means inhibition above about 5%, passing the limit was not always enough
Arr AP2 block: blocks beta-arrestin peptide binding to AP2 adaptin; FITC-arrestin peptide / GST-AP2 beads, flow cytometry; AP2 beta2 appendage carries R879A mutation; inhibition, % at 10 µM; 340,000 compounds, 0.31% hits;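 active means inhibition above a set limit, near 3 SD of compounds lacking own fluorescence, cut at about 54% in these data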;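 further: plate controls were DMSO wells for no effect and 5 µM unlabelled arrestin peptide for full effect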
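system = GST-tagged AP2 beta2-adaptin appendage (R879A) on 4 µm glutathione beads | reagent = FITC-labelled arrestin peptide probe, 50 nM final | schedule = compound with beads 12 min RT, then probe 1 h RT | signal = HyperCyt-sampled flow cytometry, FL1 channel, ex 488/em 535 nm | read-out = percent response from loss of bead-bound FITC fluorescence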
MBD2 inh: blocks human MBD2 binding to methylated DNA; Q9UBB5; TR-FRET, MBD2 binding to methylated oligonucleotide; inhibition, % at 4.4 µM; 370,000 compounds, 0.31% hits; AID 686964; in the data active means inhibition above about 13%
Target sequence (Q9UBB5 whole entry, looked up): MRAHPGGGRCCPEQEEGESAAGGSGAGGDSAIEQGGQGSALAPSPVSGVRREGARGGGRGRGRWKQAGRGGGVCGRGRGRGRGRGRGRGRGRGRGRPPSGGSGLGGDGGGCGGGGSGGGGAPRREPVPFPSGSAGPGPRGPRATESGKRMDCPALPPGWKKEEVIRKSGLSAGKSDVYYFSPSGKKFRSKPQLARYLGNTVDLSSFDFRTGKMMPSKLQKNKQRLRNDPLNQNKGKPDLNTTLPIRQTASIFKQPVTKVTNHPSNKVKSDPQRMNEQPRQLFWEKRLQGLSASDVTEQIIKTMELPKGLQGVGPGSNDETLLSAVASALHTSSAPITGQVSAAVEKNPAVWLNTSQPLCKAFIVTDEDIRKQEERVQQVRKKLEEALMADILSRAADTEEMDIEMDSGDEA
B2AR ag CP1: human beta-2 adrenergic receptor agonism, cherry pick; shares compounds with B2AR ag; Am2.2-beta2AR cells, FAP surface receptor, flow cytometry; hits give low values; percent response (surface receptor), % at 10 µM; 1,100 compounds, 25% hits; AID 540358;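 active means surface receptor percent response at or below 58%, roughly 3 SD from nonfluorescent compounds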
B2AR FAP counter: counter-screen for beta-2AR agonists: fluorescence in Am2.2 cells. 1,100 tested, under 10 active. FAP fluorogen flow cytometry, fluorescence counterscreen; hits give low values. shares compounds with B2AR ag. calls only at 10 µM;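 active means percent response below a set limit in fluorescence channel 1 and below 50% in channel 8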
An asterisk follows results filed as active; i = inactive; · = no result given; ! = not active in a repeat. Hits are enriched below; roughly 2.5% of the tested compounds scored in any of these assays.

SMILES	B2AR ag	UHRF1 MBD2 ctr	ABHD5-PLIN5 inh	Rin1 Abl inh	Arr AP2 block	MBD2 inh	others
Cc1ccccc1OCc1nc(-c2ccc(NC(=O)c3ccc4c(c3)OCO4)cc2)no1	-5.4	12.8	-6.7	-6.2	16.2	5.5	B2AR ag CP1=105.9;B2AR FAP counter=i
O=C(NC1CCCCC1)N(CCN1CCCC1)Cc1cc2cc3c(cc2[nH]c1=O)OCCO3	-0.8	·	-3.3	0.1	-4.3	·
Cc1ccc(-c2nc(=O)[nH]c3ccccc23)cc1	15.1	-3.6	-7.7	1.4	37.8	-2.0
CCCC(C)NC(=O)CC1Oc2ccccc2NC1=O (centres undefined)	·	5.0	·	·	·	-0.2
COc1cc2ncc(S(=O)(=O)c3ccccc3)c(N3CCCC(C)C3)c2cc1OC (centres undefined)	69.4*	0.7	8.0	-7.2	-0.9	-2.2	B2AR ag CP1=9.0*;B2AR FAP counter=i
CCC(C)(C)NC(=O)C(c1ccc(OC)cc1)N(Cc1ccccc1)C(=O)CCC(=O)Nc1cc(C)on1 (centres undefined)	61.8*	1.4	0.4	-1.7	18.5	-7.4	B2AR ag CP1=108.5;B2AR FAP counter=i
COc1ccc(Cl)cc1NS(=O)(=O)N1CCOCC1	50.5*	-1.6	-2.3	2.1	18.9	-1.4	B2AR ag CP1=118.7;B2AR FAP counter=i
CN[C@H]1CC[C@@H](c2ccc(Cl)c(Cl)c2)c2ccccc21	50.3*!	0.8	11.3	4.1	-1.0	-5.1	B2AR ag CP1=81.1;B2AR FAP counter=i
CCOC(=O)[C@]12CCCCC/C=C\1N(Cc1ccc(OC)cc1)C(=O)[C@H]2CC(=O)N1CCCCC1	·	-2.3	·	·	·	0.4
CC(C)Cn1c(N)c(C(=O)COC(=O)c2ccc3ccccc3n2)c(=O)n(C)c1=O	-2.8	1.8	-3.4	-3.9	2.5	-3.2
CCOC(=O)N1CCN(C(=O)CN(C)S(=O)(=O)c2ccc(Cl)cc2)CC1	81.8*	5.0	6.6	4.6	-4.9	7.8	B2AR ag CP1=14.5*;B2AR FAP counter=i
COc1ccc(OC)c(S(=O)(=O)N2CCCC(C(=O)NCc3cccnc3)C2)c1 (centres undefined)	71.3*	-1.0	1.1	-1.2	27.1	-1.4	B2AR ag CP1=91.6;B2AR FAP counter=i
CC(=O)c1ccc(N(CC(=O)NC2CCCC2)C(=O)c2ccc(C)s2)cc1	0.5	-1.5	3.8	1.1	12.5	2.7
N#Cc1cc(-c2ccccc2)nnc1Oc1ccccc1Cl	57.2*	3.6	-2.9	-1.9	-9.7	-2.5	B2AR ag CP1=18.5*;B2AR FAP counter=i
Cc1ccc(C(=O)c2ccccc2C(=O)OCC(=O)N2C(C)CCCC2C)cc1 (centres undefined)	3.6	1.3	0.8	1.2	-1.5	-0.8	B2AR ag CP1=123.1;B2AR FAP counter=i
O=C(c1nc2ccccn2c1CN1CCCC(O)C1)N1CCN(C2CCCCC2)CC1 (centres undefined)	6.8	1.1	1.6	-1.2	0.9	2.1
O=C(NC1(Cc2ccc(O)cc2)CCCCC1)c1ccccc1	42.9*	-0.8	-0.2	1.1	5.0	-2.4	B2AR ag CP1=41.0*;B2AR FAP counter=i
COc1ccc(OCC(=O)Nc2ccc3c(c2)nc(CCN2CCN(C)CC2)n3C)cc1	52.4*	-1.3	2.7	1.0	-2.2	4.3	B2AR ag CP1=107.5;B2AR FAP counter=i
O=[N+]([O-])c1ccc2nc(COCc3nc4ccccc4[nH]3)[nH]c2c1	·	-0.4	·	·	·	-0.4
Cc1ccc(-n2c(SCC(=O)N/N=C/C=C\c3ccco3)nnc2-c2ccccc2)cc1	·	1.6	·	·	·	1.3
O=C(CCc1ccccc1)N1CCN(c2ccccn2)CC1	-5.9	1.0	1.2	-4.3	0.6	-1.5
COCCn1c(=S)[nH]c2ccc(N(C)C)cc2c1=O	45.1*	-7.2	-4.8	-0.9	12.1	-4.3	B2AR ag CP1=121.7;B2AR FAP counter=i
CC(C)CN(C(=O)c1ccc(S(=O)(=O)N2CCCCC2)cc1)C1CCS(=O)(=O)C1 (centres undefined)	0.5	-0.3	1.6	-1.2	-6.6	-2.4
CCN(CC)c1nc(SCCOC(=O)Nc2ccccc2)nc(N(CC)CC)n1	43.9*	0.5	-28.9	0.9	7.7	-3.3	B2AR ag CP1=105.8;B2AR FAP counter=i
COc1ccc(NC(=O)C2CCCNC2)cc1OCC(C)C (centres undefined)	-2.6	5.5	-0.2	-1.9	-1.3	7.3
SMILES	B2AR ag	UHRF1 MBD2 ctr	ABHD5-PLIN5 inh	Rin1 Abl inh	Arr AP2 block	MBD2 inh	others
CCC1(C2C=COC=C2)NC(=O)NC1=O (centres undefined)	·	0.1	9.4	-1.9	·	0.7
CCOC(=O)c1ccc(S(=O)(=O)N2CCN(C3CC(=O)N(c4ccc(OC)cc4)C3=O)CC2)cc1 (centres undefined)	52.3*	7.4	-4.9	-2.5	-5.4	-5.2	B2AR ag CP1=106.3;B2AR FAP counter=i
C[C@@H](CCCCC1(C)OCCO1)CCC(=O)N(c1ccccc1)c1ccccc1	·	2.1	·	·	·	-1.4
CCCCCOC(=O)CSc1nnc(-c2cc(OC)c(OC)c(OC)c2)o1	4.8	-2.2	-1.2	-1.9	7.4	0.8
Cc1ccc(SCC(=O)Nc2ccc(-c3nc4ccccc4[nH]3)cc2)cc1	106.9*	-0.6	-5.1	2.9	1.8	1.0	B2AR ag CP1=16.5*;B2AR FAP counter=i
CC(Oc1ccc(Cl)cc1Cl)c1nc(-c2ccc(NC(=O)c3ccco3)cc2)no1 (centres undefined)	66.3*	1.3	-4.8	-3.3	7.6	1.5	B2AR ag CP1=59.5;B2AR FAP counter=i
CC(C)C(C#CC1CC1)N(Cc1ccc2c(c1)OCO2)C(N)=NC(=O)/C=C/c1ccccc1 (centres undefined)	·	-2.8	·	·	·	0.5
COc1ccc(S(=O)(=O)N2CCCCCC2)cc1C(=O)NCc1ccco1	3.3	4.8	4.9	2.4	4.3	8.1
CC(C)(C)NC(=O)C(c1ccc(F)cc1)N(Cc1ccccc1Cl)C(=O)c1ccn[nH]1 (centres undefined)	-4.0	-1.0	5.8	3.5	0.0	-3.4	B2AR ag CP1=98.5;B2AR FAP counter=i
Cc1ccccc1OCc1nc(-c2ccc(NC(=O)c3ccco3)cc2)no1	3.1	1.6	-1.0	-0.9	16.3	-1.4	B2AR ag CP1=128.0;B2AR FAP counter=i
Cn1nc(Cc2n[nH]c(=S)n2C)c2ccccc2c1=O	3.0	56.1*	0.2	1.0	28.1	0.5
COc1cc2c(cc1NC(=O)CN1C(=O)NC3(CCc4ccccc43)C1=O)oc1ccccc12 (centres undefined)	14.2	-3.0	34.6*	4.3	9.5	3.6
Cc1ccc(-c2cc(C(=O)NN=Cc3c4ccccc4cc4ccccc34)[nH]n2)cc1C	·	-0.9	·	·	·	-1.2
CCOc1ccc(CCNC(=O)c2cc(-c3ccccc3)c(N3CCOCC3)s2)cc1OC	·	1.1	·	·	·	1.9
Fc1cccc(CNC2CCC23CCC(c2ccccc2)CC3)c1 (centres undefined)	·	-3.8	·	·	·	-4.7
COc1ccccc1CCc1nnc(CCC(=O)NCCOc2cccnc2)o1	1.3	24.7*	1.8	3.0	-5.1	3.6
Cn1nc(-c2ccccc2)cc1NC(=O)Nc1ccccc1F	3.1	68.4*	-9.3	0.4	-6.8	-2.4

Screening results as filed in PubChem BioAssay.
